Data published in ChEMBL document CHEMBL4387724, “2-Pyridineformamide N(4)-ring incorporated thiosemicarbazones inhibit MCF-7 cells by inhibiting JNK pathway” (Bioorg Med Chem Lett, 2019).

Assays:
[1] = system: MCF7; assay: Cytotoxicity against human MCF7 cells assessed as reduction in cell growth incubated for 72 hrs by MTT assay; assay type: functional, cell-based; details: MCF7, 72 h
How it was run: (§1)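 Cells grown in DMEM with 10% FBS and penicillin-streptomycin at 37 °C, 5% CO2, seeded at 3000 cells/well and attached overnight. Screening series given at 1, 3, 10, 100 μM; follow-up agent at 100 nM–3 μM; both 72 h, with 0.1% DMSO vehicle. MTT (5 mg/mL stock) added for 3 h at 37 °C, formazan dissolved in DMSO, absorbance read at 570 nm. Viability expressed as % of DMSO-treated wells from replicates.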

[2] = system: A-431; assay: Cytotoxicity against human A431 cells assessed as reduction in cell growth incubated for 72 hrs by MTT assay; assay type: functional, cell-based; details: A-431, 72 h; how it was run: as §1
[3] = system: A-375; assay: Cytotoxicity against human A375 cells assessed as reduction in cell growth incubated for 72 hrs by MTT assay; assay type: functional, cell-based; details: A-375, 72 h; how it was run: as §1
[4] = system: HeLa; assay: Cytotoxicity against human HeLa cells assessed as reduction in cell growth incubated for 72 hrs by MTT assay; assay type: functional, cell-based; how it was run: as §1
[5] = system: A-375; assay: Cytotoxicity against human A375 cells assessed as reduction in cell growth at 1 uM incubated for 72 hrs by MTT assay relative to control; assay type: functional; details: A-375, 72 h, read-out: GI; how it was run: as §1
[6] = system: A-375; assay: Cytotoxicity against human A375 cells assessed as reduction in cell growth at 3 uM incubated for 72 hrs by MTT assay relative to control; assay type: functional; details: A-375, 72 h, read-out: GI; how it was run: as §1
[7] = system: A-375; assay: Cytotoxicity against human A375 cells assessed as reduction in cell growth at 10 uM incubated for 72 hrs by MTT assay relative to control; assay type: functional; details: A-375, 72 h, read-out: GI; how it was run: as §1
[8] = system: A-375; assay: Cytotoxicity against human A375 cells assessed as reduction in cell growth at 30 uM incubated for 72 hrs by MTT assay relative to control; assay type: functional; details: A-375, 72 h, read-out: GI
[9] = system: A-375; assay: Cytotoxicity against human A375 cells assessed as reduction in cell growth at 100 uM incubated for 72 hrs by MTT assay relative to control; assay type: functional; details: A-375, 72 h, read-out: GI; how it was run: as §1
[10] = system: A-431; assay: Cytotoxicity against human A431 cells assessed as reduction in cell growth at 1 uM incubated for 72 hrs by MTT assay relative to control; assay type: functional; details: A-431, 72 h, read-out: GI; how it was run: as §1
[11] = system: A-431; assay: Cytotoxicity against human A431 cells assessed as reduction in cell growth at 3 uM incubated for 72 hrs by MTT assay relative to control; assay type: functional; details: A-431, 72 h, read-out: GI; how it was run: as §1
[12] = system: A-431; assay: Cytotoxicity against human A431 cells assessed as reduction in cell growth at 10 uM incubated for 72 hrs by MTT assay relative to control; assay type: functional; details: A-431, 72 h, read-out: GI; how it was run: as §1
[13] = system: A-431; assay: Cytotoxicity against human A431 cells assessed as reduction in cell growth at 30 uM incubated for 72 hrs by MTT assay relative to control; assay type: functional; details: A-431, 72 h, read-out: GI
[14] = system: A-431; assay: Cytotoxicity against human A431 cells assessed as reduction in cell growth at 100 uM incubated for 72 hrs by MTT assay relative to control; assay type: functional; details: A-431, 72 h, read-out: GI; how it was run: as §1
[15] = system: HeLa; assay: Cytotoxicity against human HeLa cells assessed as reduction in cell growth at 1 uM incubated for 72 hrs by MTT assay relative to control; assay type: functional; details: read-out: GI; how it was run: as §1
[16] = system: HeLa; assay: Cytotoxicity against human HeLa cells assessed as reduction in cell growth at 3 uM incubated for 72 hrs by MTT assay relative to control; assay type: functional; details: read-out: GI; how it was run: as §1
[17] = system: HeLa; assay: Cytotoxicity against human HeLa cells assessed as reduction in cell growth at 10 uM incubated for 72 hrs by MTT assay relative to control; assay type: functional; details: read-out: GI; how it was run: as §1
[18] = system: HeLa; assay: Cytotoxicity against human HeLa cells assessed as reduction in cell growth at 30 uM incubated for 72 hrs by MTT assay relative to control; assay type: functional; details: read-out: GI
[19] = system: HeLa; assay: Cytotoxicity against human HeLa cells assessed as reduction in cell growth at 100 uM incubated for 72 hrs by MTT assay relative to control; assay type: functional; details: read-out: GI; how it was run: as §1
[20] = system: MCF7; assay: Cytotoxicity against human MCF7 cells assessed as reduction in cell growth at 1 uM incubated for 72 hrs by MTT assay relative to control; assay type: functional; details: MCF7, 72 h, read-out: GI; how it was run: as §1
[21] = system: MCF7; assay: Cytotoxicity against human MCF7 cells assessed as reduction in cell growth at 3 uM incubated for 72 hrs by MTT assay relative to control; assay type: functional; details: MCF7, 72 h, read-out: GI; how it was run: as §1
[22] = system: MCF7; assay: Cytotoxicity against human MCF7 cells assessed as reduction in cell growth at 10 uM incubated for 72 hrs by MTT assay relative to control; assay type: functional; details: MCF7, 72 h, read-out: GI; how it was run: as §1
[23] = system: MCF7; assay: Cytotoxicity against human MCF7 cells assessed as reduction in cell growth at 30 uM incubated for 72 hrs by MTT assay relative to control; assay type: functional; details: MCF7, 72 h, read-out: GI
[24] = system: MCF7; assay: Cytotoxicity against human MCF7 cells assessed as reduction in cell growth at 100 uM incubated for 72 hrs by MTT assay relative to control; assay type: functional; details: MCF7, 72 h, read-out: GI; how it was run: as §1

Row | Structure (SMILES) | IC50 [1] [µM] | IC50 [2] [µM] | IC50 [3] [µM] | IC50 [4] [µM] | inhibition of growth at 1 µM [5] [%] | inhibition of growth at 3 µM [6] [%] | inhibition of growth at 10 µM [7] [%] | inhibition of growth at 30 µM [8] [%] | inhibition of growth at 100 µM [9] [%] | inhibition of growth at 1 µM [10] [%] | inhibition of growth at 3 µM [11] [%] | inhibition of growth at 10 µM [12] [%] | inhibition of growth at 30 µM [13] [%] | inhibition of growth at 100 µM [14] [%] | inhibition of growth at 1 µM [15] [%] | inhibition of growth at 3 µM [16] [%] | inhibition of growth at 10 µM [17] [%] | inhibition of growth at 30 µM [18] [%] | inhibition of growth at 100 µM [19] [%] | inhibition of growth at 1 µM [20] [%] | other results
1 | N/C(=N\NC(=S)N1CCCCC1)c1ccccn1 | 8.5 | 6.9 | 0.68 | 3.8 | 72.5 | 86.5 | 85.8 | 87 | 88.5 | 24.4 | 27 | 68.1 | 79.7 | 85.6 | 15.5 | 49.2 | 55.7 | 76.9 | 86 | 15.4 | inhibition of growth at 3 µM [21]: 38.6%; inhibition of growth at 10 µM [22]: 53.1%; inhibition of growth at 30 µM [23]: 69.3%; inhibition of growth at 100 µM [24]: 77.7%
2 | N/C(=N\NC(=S)N1CCOCC1)c1ccccn1 | 4.7 | 4.8 | 0.68 | 7.3 | 26.8 | 19.3 | 18.3 | 15 | 14 | 29.2 | 43.1 | 69.4 | 78.8 | 84.6 | 12.7 | 40 | 56.3 | 82.8 | 87.2 | 14.7 | inhibition of growth at 3 µM [21]: 44.5%; inhibition of growth at 10 µM [22]: 66.7%; inhibition of growth at 30 µM [23]: 78.1%; inhibition of growth at 100 µM [24]: 81.6%
3 | Cc1cccc(/C(N)=N/NC(=S)N2CCCCC2)n1 | 74 | 12.4 | 1 | 2 | 49.9 | 63.2 | 76.4 | 80.9 | 85.7 | 35 | 36.6 | 47.8 | 65.2 | 77.5 | 27 | 68.9 | 83.5 | 83.5 | 85.4 | 19.5 | inhibition of growth at 3 µM [21]: 27.1%; inhibition of growth at 10 µM [22]: 39%; inhibition of growth at 30 µM [23]: 43%; inhibition of growth at 100 µM [24]: 54%
4 | N/C(=N\NC(=S)N1CCCCCC1)c1ccccn1 | 2.6 | 3 | 0.74 | 6 | 67 | 78.6 | 86.5 | 90 | 89 | 18.8 | 50.3 | 67 | 72.3 | 77.5 | 21.3 | 36.6 | 67.4 | 82.9 | 88.7 | 25.3 | inhibition of growth at 3 µM [21]: 56%; inhibition of growth at 10 µM [22]: 62.2%; inhibition of growth at 30 µM [23]: 76.5%; inhibition of growth at 100 µM [24]: 84%
